# Experimental data as given in ChEMBL document CHEMBL1122317, “Role of substrate lipophilicity on the N-demethylation and type I binding of 3-O-alkylmorphine analogues” (J Med Chem, 1983).
# pKd: −log10 of the molar value.
# What was measured:
# Format in all cases: ADME
# [1] = Spectral dissociation constant of the compound.; details: read-out: Ks
# Summary of the method: (§1)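 Type I difference spectra recorded at 350–500 nm in washed liver microsomes from fed, untreated 180–250 g male CD rats, 3 mg protein/mL in 0.15 M KCl-0.05 M Tris. Split-beam cuvettes were warmed to 37 °C for 5 min, then substrate added stepwise to the sample side and buffer to the reference. Ks came from double-reciprocal plots of the 390–420 nm absorbance difference. Triplicate determinations.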
# [2] = Maximum optimal dose expressed as OD max X 10e-(2/3) mg; summary of the method: as §1
# [3] = Michaelis constant in O-dealkylation.
# Summary of the method: (§2)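 Octyl[6-3H]morphine N- and O-dealkylation assayed radiometrically in rat liver microsomes (1 mg protein/mL). Triplicate 20-min incubations used eight substrate concentrations from 0.1 to 1.0 mM. Reactions were stopped with acetone and extracted, then metabolites were located by UV, scraped and counted by scintillation. Km and Vmax came from Lineweaver-Burk plots, averaged over three separate studies.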
# [4] = Vmax value in N-demethylation.
# Summary of the method: (§3)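 Male CD rat hepatic microsomes (1 mg protein/mL) in 0.15 M KCl-0.05 M Tris with 5 mM MgCl2 and an NADPH-generating system (0.33 mM NADP, 5.5 mM glucose 6-phosphate, 0.67 U/mL G6PDH). Incubated in air for 10 min at 37 °C. Formaldehyde measured colorimetrically with acetylacetone at 412 nm, correcting for substrate-free blanks. Km and Vmax taken from triplicates at 11 substrate concentrations.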
# [5] = Vmax value in O-dealkylation.; summary of the method: as §2
# [6] = Michaelis constant in N-demethylation.; summary of the method: as §3
# [7] = Maximum optimal dose expressed as OD max X 10e-(2/3) mg; ND = no detectable binding spectra.; summary of the method: as §1
# [8] = Rate of ethylmorphine N-demethylase in the presence of various concentrations (uM) at 200 uM concentration.
# Summary of the method: (§4)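 2 mM 3-O-ethylmorphine was N-demethylated for 10 min at 37 °C by male CD rat liver microsomes (1 mg protein/mL) with an NADPH-generating system, with 0, 20, 200 or 2000 μM added decyl or dodecyl analogue. Formaldehyde was read colorimetrically at 412 nm. Rate is nmol/min/mg protein, from triplicate incubations.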
# [9] = Rate of ethylmorphine N-demethylase in the presence of various concentrations (uM) at 0 uM concentration.; summary of the method: as §4
# [10] = Rate of ethylmorphine N-demethylase in the presence of various concentrations (uM) at 20 uM concentration.; summary of the method: as §4
# [11] = Rate of ethylmorphine N-demethylase in the presence of various concentrations (uM) at 2000 uM concentration.; summary of the method: as §4
# [12] = Spectral dissociation constant of the compound; ND = no detectable binding spectra.; summary of the method: as §1
compound,measurement,setting,value
CCCCCCOc1ccc2c3c1OC1C(O)C=CC4C(C2)N(C)CCC341.Cl (configuration not stated),pKd,[1],4.89
same,OD max,[2],1.9 mg
CCCCCCCCOc1ccc2c3c1OC1C(O)C=CC4C(C2)N(C)CCC341.Cl (configuration not stated),Km,[3],125 µM
same,Vmax,[4],1.98 nM/min
same,pKd,[1],5.06
same,Vmax,[5],3.57 nM/min
same,OD max,[2],2.1 mg
same,Km,[6],67 µM
CCCCCCCCCCCCOc1ccc2c3c1OC1C(O)C=CC4C(C2)N(C)CCC341.Cl (configuration not stated),OD max,[7],No detectable binding spectra
same,Rate,[8],8.98 nM/min
same,Rate,[9],8.92 nM/min
same,Rate,[10],8.81 nM/min
same,Rate,[11],9.06 nM/min
same,Ks,[12],No detectable binding spectra
CCCCCOc1ccc2c3c1OC1C(O)C=CC4C(C2)N(C)CCC341.Cl (configuration not stated),pKd,[1],4.84
same,OD max,[2],2 mg
CCCOc1ccc2c3c1OC1C(O)C=CC4C(C2)N(C)CCC341.Cl (configuration not stated),pKd,[1],4.55
same,OD max,[2],1.8 mg
CCCCCCCCCOc1ccc2c3c1OC1C(O)C=CC4C(C2)N(C)CCC341.Cl (configuration not stated),pKd,[1],5.12
same,OD max,[2],2.15 mg
CCCCCCCOc1ccc2c3c1OC1C(O)C=CC4C(C2)N(C)CCC341.Cl (configuration not stated),pKd,[1],4.94
same,OD max,[2],1.8 mg
COc1ccc2c3c1O[C@H]1[C@@H](O)C=C[C@H]4[C@@H](C2)N(C)CC[C@@]341.O=S(=O)(O)O,OD max,[2],1.85 mg
CCCCOc1ccc2c3c1OC1C(O)C=CC4C(C2)N(C)CCC341.Cl (configuration not stated),pKd,[1],4.74
same,OD max,[2],2.06 mg
CCCCCCCCCCOc1ccc2c3c1OC1C(O)C=CC4C(C2)N(C)CCC341.Cl (configuration not stated),OD max,[7],No detectable binding spectra
same,Rate,[8],9.12 nM/min
same,Rate,[9],9.11 nM/min
same,Rate,[10],8.92 nM/min
same,Rate,[11],9.22 nM/min
same,Ks,[12],No detectable binding spectra
CCOc1ccc2c3c1OC1C(O)C=CC4C(C2)N(C)CCC341.Cl (configuration not stated),Km,[3],55 µM
same,Vmax,[4],9.31 nM/min
same,pKd,[1],4.54
same,Vmax,[5],1.86 nM/min
same,OD max,[2],1.9 mg
same,Km,[6],245 µM
